Values after ≈ are worked out from the molar mass of the structure shown. Active and inactive are the calls of the source. The rule behind the calls is not given here.
Experiments:
[1] = test system: Mycobacterium tuberculosis; assay: Antimicrobial activity against Mycobacterium tuberculosis H37Rv after 7 days by BacTiter-Glo assay; format: functional, organism-based; conditions: 168 h
Outline: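 H37Rv in 384-well format, 10-point dose response, compounds serially diluted 1:2 from 100 thru 0.195 (top of range); DMSO carrier as 100% growth control, high amikacin as background, lower amikacin (MIC-approximating) control. After 7 days, equilibrated to room temperature, BacTiter-Glo added, 20 min at room temperature, luminescence (ATP) read.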

[2] = test system: Mycobacterium tuberculosis; assay: Antimicrobial activity against Mycobacterium tuberculosis H37Rv SRI 1345 infected in mouse J774 cells assessed as intracellular growth inhibition at 10-fold above MIC after 7 days relative to control; format: functional
Outline: (§1)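 Murine J774 cells in RPMI 1640 + L-glutamine/FBS, 37 °C, 5% CO2; seeded 2.0 × 10^5 per well in 10% FBS, overnight, then 1% FBS to halt division. After 24 h infected with H37Rv at MOI 5 for 4 h, washed; drug at three concentrations (mid bracketing primary-screen MIC, ten-fold below and above) for 7 days. SDS lysis, DNase, plating on 7H10 for CFU; log reduction day 0 to day 7; duplicates, rifampin control.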

[3] = test system: Mycobacterium tuberculosis; assay: Antimicrobial activity against Mycobacterium tuberculosis H37Rv SRI 1345 assessed as growth inhibition at MIC after 7 days by broth microdilution assay relative to control; format: functional
Outline: (§2)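 Broth microdilution per CLSI in Middlebrook 7H9 + OADC; ten two-fold dilutions; inoculum targeted 1.0 × 10^6 CFU/mL M. tuberculosis; 37 °C, ~90% humidity, 7 days. Wells scored visually for turbidity, partial or complete clearing; MIC = lowest concentration visually inhibiting growth; percent inhibition at the MIC also recorded. Duplicates; rifampin or isoniazid positive control, medium-only and organism-only controls.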

[4] = test system: Mycobacterium tuberculosis; assay: Antimicrobial activity against Mycobacterium tuberculosis H37Rv SRI 1345 infected in mouse J774 cells assessed as intracellular growth inhibition at MIC after 7 days relative to control; format: functional; outline: as §1
[5] = test system: Mycobacterium tuberculosis; assay: Antimicrobial activity against Mycobacterium tuberculosis H37Rv SRI 1345 assessed as growth inhibition after 7 days by broth microdilution assay; format: functional; conditions: H37Rv SRI 1345, 168 h; outline: as §2
[6] = Cytotoxicity against mouse J774 cells assessed as cell viability at 10-fold above MIC relative to control; format: cell-based; conditions: read-out: Activity
Outline: (§3)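 Uninfected J774 macrophages run in parallel to the infection assay (RPMI 1640, 1% FBS, 37 °C, 5% CO2), exposed to the same three concentrations (mid bracketing primary-screen MIC, ten-fold below and above); MTT proliferation read-out reported as percent viability.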

[7] = test system: Mycobacterium tuberculosis; assay: Antimicrobial activity against Mycobacterium tuberculosis H37Rv SRI 1345 infected in mouse J774 cells assessed as intracellular growth inhibition at 10-fold below MIC after 7 days relative to control; format: functional; outline: as §1
[8] = Cytotoxicity against mouse J774 cells assessed as cell viability at MIC relative to control; format: cell-based; conditions: read-out: Activity; outline: as §3
[9] = Cytotoxicity against mouse J774 cells assessed as cell viability at 10-fold below MIC relative to control; format: cell-based; conditions: read-out: Activity; outline: as §3
[10] = test system: Mycobacterium tuberculosis; assay: Bactericidal activity against Mycobacterium tuberculosis H37Rv SRI 1345 after 18 to 24 hrs; format: functional; conditions: for MBC: Mycobacterium tuberculosis, H37Rv SRI 1345, read-out: MBC99.9
Outline: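 Following MIC testing, diluted aliquots from wells lacking macroscopic growth plated on Middlebrook 7H10 agar, 16–21 days at 37 °C, colonies counted. MBC = lowest concentration giving 99.9% kill over the MIC period (18–24 h); >40 colonies taken as rejection value; uncountable plates reported TNTC.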

[11] = test system: Mycobacterium tuberculosis; assay: Antimicrobial activity against Mycobacterium tuberculosis H37Rv SRI 1345 incubated for 7 days under aerobic condition by low-oxygen recovery assay; format: functional, organism-based
[12] = test system: Mycobacterium tuberculosis; assay: Antimicrobial activity against Mycobacterium tuberculosis H37Rv SRI 1345 incubated for 7 days under anaerobic condition followed by exposure to gaseous condition measured after 7 days by low-oxygen recovery assay; format: functional, organism-based
Outline: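 Microplates set up as for MIC testing, then held anaerobically (automated jar gassing) 7 days at 37 °C, moved to ambient air with 5% CO2 for 7 days; wells scored visually for turbidity/clearing. Result = lowest concentration visually inhibiting growth. Duplicates with sterility, growth and rifampin or isoniazid controls.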

Compound `O=C1c2ccccc2-c2nc3ccc([N+](=O)[O-])cc3c(-c3ccccc3)c21` has an IC50 [1] of over 100 µM and an IC90 [1] of over 100 µM.
`N[C@@H]1CONC1=O` [CYCLOSERINE] gave an IC50 [1] of 12.5 µM and an IC90 [1] of 13.5 µM.
`CCc1nc(N)nc(N)c1-c1ccc(Cl)cc1` [PYRIMETHAMINE] gave an IC50 [1] of 5 µM and an IC90 [1] of 5 µM.
Work on `Clc1ccc2nc3c(c(-c4ccccc4)c2c1)CCCC3` yielded an IC50 [1] of over 100 µM and an IC90 [1] of over 100 µM.
With `CO[C@H]1/C=C/O[C@@]2(C)Oc3c(C)c(O)c4c(O)c(c(/C=N/N5CCN(C)CC5)c(O)c4c3C2=O)NC(=O)/C(C)=C\C=C\[C@H](C)[C@H](O)[C@@H](C)[C@@H](O)[C@@H](C)[C@H](OC(C)=O)[C@@H]1C` [RIFAMPIN] the “fold change (FC)” value [2] was 1.85, the IC50 [1] was 0.02 µM and the IC90 [1] was 0.02 µM. The “growth inhibition (GI)” value [3] was 65%, the “fold change (FC)” value [4] was 1.83 and the MIC [5] was 0.049 µg/mL (≈ 0.0595 µM). The viability [6] was 78%, the “fold change (FC)” value [7] was 0.46 and the viability [8] was 86%. For the same compound, the viability [9] was 82%, the CFU [10] was 39 and the MBC [10] was 1.56 µg/mL (≈ 1.9 µM).
For `Clc1ccc2nc3c(c(-c4ccccc4)c2c1)CCC3`, the “fold change (FC)” value [2] was 3.12, the IC50 [1] was 73.4 µM and the IC90 [1] was over 100 µM. The “growth inhibition (GI)” value [3] was 88%, the “fold change (FC)” value [4] was 1.82 and the MIC [5] was 12.5 µg/mL (≈ 44.7 µM). For the same compound, the viability [6] was under 10%, the Activity [11] was “Active” and the “fold change (FC)” value [7] was 1. For the same compound, the viability [8] was 79%, the viability [9] was 86% and the Activity [12] was “Active”. The CFU [10] was 0 and the MBC [10] was 50 µg/mL (≈ 179 µM).
Compound `NCC[C@H](O)C(=O)N[C@@H]1C[C@H](N)[C@@H](O[C@H]2O[C@H](CN)[C@@H](O)[C@H](O)[C@H]2O)[C@H](O)[C@H]1O[C@H]1O[C@H](CO)[C@@H](O)[C@H](N)[C@H]1O` [AMIKACIN] has an IC50 [1] of 0.07 µM and an IC90 [1] of 0.08 µM.
`NNC(=O)c1ccncc1` [ISONIAZID] showed an IC50 [1] of 0.18 µM and an IC90 [1] of 0.29 µM.
`O=C1c2ccccc2-c2nc3ccc(Cl)cc3c(-c3ccccc3)c21` gave an IC50 [1] of over 100 µM and an IC90 [1] of over 100 µM.
`CC[C@@H](CO)NCCN[C@@H](CC)CO` [ETHAMBUTOL] showed an IC50 [1] of under 1.56 µM and an IC90 [1] of 32.8 µM.
For `O=[N+]([O-])c1ccc2nc3c(c(-c4ccccc4)c2c1)CCCCC3`, the “fold change (FC)” value [2] was 1.41, the IC50 [1] was 61.9 µM and the IC90 [1] was 95.4 µM. For the same compound, the “growth inhibition (GI)” value [3] was 76%, the “fold change (FC)” value [4] was 1.19 and the MIC [5] was 75 µg/mL (≈ 236 µM). For the same compound, the viability [6] was under 10%, the Activity [11] was “Active” and the “fold change (FC)” value [7] was 1.24. The viability [8] was 79%, the viability [9] was 82% and the Activity [12] was “Active”.
With `Clc1ccc2nc3c(c(-c4ccccc4)c2c1)CCCCC3` the IC50 [1] was over 100 µM and the IC90 [1] was over 100 µM.
`Clc1ccc2nc3c(c(-c4ccccc4)c2c1)-c1ccccc1C3` gave an IC50 [1] of over 100 µM and an IC90 [1] of over 100 µM.
In the case of `Clc1ccc2nc3c(c(-c4ccccc4)c2c1)Cc1ccccc1-3`, the IC50 [1] is reported as over 100 µM and the IC90 [1] is reported as over 100 µM.
With `CC1(C)CC(=O)c2c(nc3ccc(Cl)cc3c2-c2ccccc2)C1` the IC50 [1] was over 100 µM and the IC90 [1] was over 100 µM.
In the case of `O=[N+]([O-])c1ccc2nc3c(c(-c4ccccc4)c2c1)Cc1ccccc1-3`, the IC50 [1] is reported as over 100 µM and the IC90 [1] is reported as over 100 µM.
With `O=[N+]([O-])c1ccc2nc3c(c(-c4ccccc4)c2c1)CCCC3` the “fold change (FC)” value [2] was 1.72, the IC50 [1] was 44.4 µM and the IC90 [1] was over 100 µM. For the same compound, the “growth inhibition (GI)” value [3] was 52%, the “fold change (FC)” value [4] was 1.25 and the MIC [5] was 12.5 µg/mL (≈ 41.1 µM). For the same compound, the viability [6] was 25%, the Activity [11] was “Active” and the “fold change (FC)” value [7] was 1.8. The viability [8] was 63%, the viability [9] was 67% and the Activity [12] was “Active”.
`CC1(C)CC(=O)c2c(nc3ccc([N+](=O)[O-])cc3c2-c2ccccc2)C1` gave an IC50 [1] of over 100 µM and an IC90 [1] of over 100 µM.
